# Test results as given in article PMC10655119 (Journal of the American Chemical Society, 2023).
# Columns and labels:
# Format in all cases: cell-based
# HeLa cells [1] = experiment: Protein-CPP; settings: 1 h; for Delivery of I into the cytosol with CPP-additive at 2.5 μM: I 5 μM + CPP-additive 2.5 μM, serum-free
# HeLa cells [2] = experiment: Time-lapse fluorescence microscopy of Cy5-labeled CPP-additives; settings: for Time until nucleolar mCherry signals are observed: serum-free, images at 60 s intervals
# Procedure, shortened: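 HeLa cells given Cy5-labeled R10 peptide additives (1 μM), with or without the hydrophobic motif, in serum-free FluoroBrite DMEM. Confocal imaging at 5 and 10 min, with line-scan profiles of Cy5 distribution. For cotreatment, NLS-mCherry-R10 cargo (5 μM) and additive were added after 60 s of baseline imaging. Frames taken every 60 s for 15 min to track nucleolar mCherry.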
# HeLa cells [3] = experiment: Mitochondrial dehydrogenase; settings: 1 h, serum-free FluoroBrite DMEM
# Procedure, shortened: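 HeLa cells exposed 1 h to CPP-additive (2.5, 5 or 10 μM) in serum-free FluoroBrite DMEM, then viability read by WST-1 reduction to formazan by mitochondrial dehydrogenase. For prolonged exposure, cells coincubated 1 h with NLS-mCherry-R10 cargo plus additive, supernatant replaced with fresh culture medium, and WST-1 read after 24 h.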
# HeLa cells [4] = experiment: Lactate dehydrogenase; settings: 1 h
# Procedure, shortened: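 HeLa cells exposed to CPP-additives at 2.5, 5 or 10 μM for 1 h in serum-free FluoroBrite DMEM. Membrane integrity judged by lactate dehydrogenase released into the medium. Mean ± SE of three biological replicates.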
# [5] = HeLa, 2.5, 5 or 10 μM CPP-additive, three biological replicates
# [6] = HeLa, 2.5, 5 or 10 μM CPP-additive
compound,measurement,setting,value
TNB-R10-Nal [compound 6],Delivery of I into the cytosol with CPP-additive at 2.5 μM,HeLa cells [1],successful delivery
alk-Cy5-R10-ILFF [alkylated analogue],Membrane interaction and facilitation of protein-CPP uptake,"HeLa cells [2]; alk-Cy5-R10-ILFF 1 μM alone or with I 5 μM, 10 min",incapable of both interacting with the cell membrane and facilitating the uptake of protein-CPPs
TNB-R10-Nal2 [compound 7],Delivery of I into the cytosol with CPP-additive at 2.5 μM,HeLa cells [1],successful delivery
TNB-Cy5-R10-ILFF [compound 23],Line-scan profile of Cy5 fluorescence after 10 min,HeLa cells [2]; 1 μM peptide alone,remained concentrated around the cell periphery
same,Time until cell-surface-associated additive is internalized into endosomes,"HeLa cells [2]; 23 1 μM 5 min at 37 °C, washed, time-lapse 30 min",30 min
same,Cell membrane accumulation of additive in the presence of I,HeLa cells [2]; I 5 μM + Cy5-additive 1 μM,persisted even after 10 min
same,Time until nucleolar mCherry signals are observed,HeLa cells [2]; I 5 μM + Cy5-additive 1 μM,3 min
TNB-R10-ILLL [compound 5],Cytotoxicity (WST1 assay),HeLa cells [3]; [5],no cytotoxic effect
same,LDH release (membrane integrity),HeLa cells [4]; [6],no LDH release
TNB-R10-FWF [compound 3],Cytotoxicity (WST1 assay),"HeLa cells [3]; HeLa, 5 μM CPP-additive",no cytotoxicity
same,LDH release (membrane integrity),"HeLa cells [4]; HeLa, 5 μM CPP-additive",significantly released
TNB-Cy5-R10 [compound 22],Line-scan profile of Cy5 fluorescence after 10 min,HeLa cells [2]; 1 μM peptide alone,mainly observed within the interior of cells
same,Localisation of Cy5-labeled CPP-additive over time,"HeLa cells [2]; 1 μM peptide alone, serum-free FluoroBrite DMEM, 37 °C, time-lapse",quickly enters the cytosol
same,Time until nucleolar mCherry signals are observed,HeLa cells [2]; I 5 μM + Cy5-additive 1 μM,15 min
"O=C(O)CCCc1ccc2ccc3cccc4ccc1c2c34 [PyB, pyrenebutyrate, reference compound]",Uptake of I at lowered I concentration with PyB,"HeLa cells [1]; PyB 50 μM 5 min, then I 5 μM",loss of enhanced uptake of I
same,Uptake of I after pretreatment with PyB at 10 μM and lower,"HeLa cells [1]; PyB 10 and 5 μM 5 min, then I",only endosomal uptake
TNB-R10-ILIL [compound 4],Cytotoxicity (WST1 assay),HeLa cells [3]; [5],no cytotoxic effect
same,LDH release (membrane integrity),HeLa cells [4]; [6],no LDH release
